Results taken from ChEMBL document CHEMBL3621153, “Structure-Based Design of GNE-495, a Potent and Selective MAP4K4 Inhibitor with Efficacy in Retinal Angiogenesis” (ACS Med Chem Lett, 2015).
Calls of active or inactive are those of the source. The rule behind the calls is not given here.

What was measured:
HUVEC = assay: Anti-angiogenesis activity in HUVEC assessed as inhibition of cell migration; type: functional, cell-based; settings: Homo sapiens
[1] = Apparent permeability in MDCK cells at 10 uM incubated over 60 mins; type: ADME, cell-based, Canis lupus familiaris; settings: dog
Method in brief: (§1)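 MDCK cells exposed to test compound at 10 μM over 60 min. Apparent permeability (Papp) measured. Efflux ratio derived from apical–basolateral versus basolateral–apical flux rates.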

[2] = Efflux ratio in MDCK cells at 10 uM incubated over 60 mins; type: ADME, cell-based, Canis lupus familiaris; settings: dog; method in brief: as §1
[3] = Clearance in human liver microsomes assessed as compound remaining incubated for 1 hr by LC-MS/MS method; type: ADME
[4] = Clearance in mouse liver microsomes assessed as compound remaining incubated for 1 hr by LC-MS/MS method; type: ADME
[5] = molecular target: T1, Mitogen-activated protein kinase kinase kinase kinase 4 (Homo sapiens, UniProt O95819); assay: Inhibition of MAP4K4 (unknown origin) by Z'LYTE assay
T1 sequence (O95819 whole entry): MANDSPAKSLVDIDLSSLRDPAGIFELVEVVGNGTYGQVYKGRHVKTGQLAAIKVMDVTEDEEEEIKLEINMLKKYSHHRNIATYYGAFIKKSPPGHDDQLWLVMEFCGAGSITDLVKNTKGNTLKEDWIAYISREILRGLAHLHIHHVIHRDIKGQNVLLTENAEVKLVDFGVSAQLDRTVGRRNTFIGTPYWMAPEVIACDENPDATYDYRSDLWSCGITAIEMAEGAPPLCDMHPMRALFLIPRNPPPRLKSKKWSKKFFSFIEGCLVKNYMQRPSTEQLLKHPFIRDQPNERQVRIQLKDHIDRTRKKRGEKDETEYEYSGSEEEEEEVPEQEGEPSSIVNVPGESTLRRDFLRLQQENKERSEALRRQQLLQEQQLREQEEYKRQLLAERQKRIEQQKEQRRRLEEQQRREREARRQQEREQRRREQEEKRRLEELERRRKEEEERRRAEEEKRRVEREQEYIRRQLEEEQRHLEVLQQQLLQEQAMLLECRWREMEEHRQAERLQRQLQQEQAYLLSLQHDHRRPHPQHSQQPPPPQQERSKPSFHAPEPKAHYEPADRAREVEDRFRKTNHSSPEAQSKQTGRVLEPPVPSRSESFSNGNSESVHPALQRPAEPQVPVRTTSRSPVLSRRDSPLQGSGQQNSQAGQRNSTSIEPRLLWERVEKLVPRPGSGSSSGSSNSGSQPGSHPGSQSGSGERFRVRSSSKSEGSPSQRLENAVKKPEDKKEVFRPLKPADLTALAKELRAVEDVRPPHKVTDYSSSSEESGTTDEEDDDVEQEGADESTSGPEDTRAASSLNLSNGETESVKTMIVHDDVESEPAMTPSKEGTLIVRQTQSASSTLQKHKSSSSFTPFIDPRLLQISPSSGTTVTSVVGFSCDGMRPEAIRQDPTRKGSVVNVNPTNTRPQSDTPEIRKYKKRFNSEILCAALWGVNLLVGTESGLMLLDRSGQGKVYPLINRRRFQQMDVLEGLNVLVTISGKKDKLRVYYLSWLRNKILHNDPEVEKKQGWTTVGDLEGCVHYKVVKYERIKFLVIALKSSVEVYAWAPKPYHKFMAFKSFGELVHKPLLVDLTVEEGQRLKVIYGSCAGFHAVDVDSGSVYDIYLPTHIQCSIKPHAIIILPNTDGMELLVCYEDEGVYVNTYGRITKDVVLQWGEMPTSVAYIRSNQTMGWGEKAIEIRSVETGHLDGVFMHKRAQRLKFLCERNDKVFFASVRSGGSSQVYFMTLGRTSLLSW

[6] = Clearance in rat liver microsomes assessed as compound remaining incubated for 1 hr by LC-MS/MS method; type: ADME
Method in brief: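 Compounds incubated with rat liver microsomes for 1 h; percent parent remaining quantified by LC–MS/MS.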

[7] = Ratio of drug level in brain to plasma in rat administered as cassette dosing; type: ADME, organism-based; settings: read-out: BPR
Method in brief: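 Brain-to-plasma ratio determined in rats after IV cassette dosing.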

[8] = molecular target: T1, Mitogen-activated protein kinase kinase kinase kinase 4; assay: Inhibition of MAP4K4 (unknown origin) by LC3K method
Method in brief: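 Kinase activity read on a Caliper LabChip 3000 platform, with IC50 values derived from that read-out.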

Mus musculus [9] = assay: Drug level in neonatal mouse pups assessed as time duration for sustained drug exposure at 25 and 50 mg/kg, ip; type: ADME, organism-based; settings: in vivo
Method in brief: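 Neonatal mouse pups given 25 or 50 mg/kg intraperitoneally. Plasma exposure followed over 24 h post-dose.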

Mus musculus [10] = assay: Anti-angiogenesis activity in neonatal mouse pups assessed as delay in retinal vascular outgrowth dosed intraperitoneally daily form P1 to P5 days by isolectin -B4 staining; type: functional, organism-based
Method in brief: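 Newborn mice dosed IP daily with vehicle or 100 mg/kg from P1 to P5. Retinas flat-mounted at P6 and stained with isolectin-B4. Avascular area normalized to total retina, one value per retina. Mann–Whitney unpaired test.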

[11] = Protein binding in mouse plasma; type: ADME, cell-free; settings: read-out: PPB (converted)
[12] = Protein binding in rat plasma; type: ADME, cell-free; settings: read-out: PPB (converted)
[13] = Clearance in mouse at 1 mg/kg, iv; type: ADME, organism-based; settings: in vivo
Method in brief: (§2)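 Single IV bolus of 1 mg/kg given as a solution in 10% EtOH, 30% PEG400, 60% 50 mM citrate, pH 3.0, in mouse, rat or dog. Three animals per group; mean values reported.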

[14] = Half life in mouse at 1 mg/kg, iv; type: ADME, organism-based; settings: in vivo; method in brief: as §2
[15] = Cmax in mouse at 1 mg/kg, iv; type: ADME, organism-based; design: dose 1 mg/kg, route intravenous; settings: in vivo; method in brief: as §2
Mus musculus [16] = assay: Volume of distribution in mouse at 5 mg/kg, po; type: ADME, organism-based; settings: in vivo
[17] = AUC (infinity) in mouse at 5 mg/kg, po; type: ADME, organism-based; design: dose 5 mg/kg, time infinity, route oral; settings: in vivo
[18] = Cmax in mouse at 5 mg/kg, po; type: ADME, organism-based; design: dose 5 mg/kg, route oral; settings: in vivo
Method in brief: (§3)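 Oral dose of 5 mg/kg given as a suspension in 0.5% (w/v) methylcellulose/0.2% (w/v) Tween 80 in sterile water, in mouse, rat or dog. Three animals per group; means reported. Bioavailability derived against a 1 mg/kg IV bolus.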

[19] = Tmax in mouse at 5 mg/kg, po; type: ADME, organism-based; settings: in vivo; method in brief: as §3
[20] = Oral bioavailability in mouse at 5 mg/kg; type: ADME, organism-based; settings: in vivo; method in brief: as §3
Brain = assay: Free drug concentration in mouse brain; type: ADME, tissue-based; settings: in vivo
Method in brief: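 Unbound drug concentration in brain measured in mice at the 1 h time point of the cross-species PK study.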

[21] = Clearance in rat at 1 mg/kg, iv; type: ADME, organism-based; settings: in vivo; method in brief: as §2
[22] = Half life in rat at 1 mg/kg, iv; type: ADME, organism-based; settings: in vivo; method in brief: as §2
[23] = Cmax in rat at 1 mg/kg, iv; type: ADME, organism-based; design: dose 1 mg/kg, route intravenous; settings: in vivo; method in brief: as §2
Rattus norvegicus = assay: Volume of distribution in rat at 5 mg/kg, po; type: ADME, organism-based; settings: in vivo
[24] = AUC (infinity) in rat at 5 mg/kg, po; type: ADME, organism-based; design: dose 5 mg/kg, time infinity, route oral; settings: in vivo
[25] = Cmax in rat at 5 mg/kg, po; type: ADME, organism-based; design: dose 5 mg/kg, route oral; settings: in vivo; method in brief: as §3
[26] = Tmax in rat at 5 mg/kg, po; type: ADME, organism-based; settings: in vivo; method in brief: as §3
[27] = Oral bioavailability in rat at 5 mg/kg; type: ADME, organism-based; settings: in vivo; method in brief: as §3
[28] = Half life in dog at 1 mg/kg, iv; type: ADME, organism-based, Canis lupus familiaris; settings: in vivo; method in brief: as §2
[29] = Cmax in dog at 1 mg/kg, iv; type: ADME, organism-based, Canis lupus familiaris; design: dose 1 mg/kg, route intravenous; settings: in vivo; method in brief: as §2
Canis familiaris [30] = assay: Volume of distribution in dog at 5 mg/kg, po; type: ADME, organism-based, Canis lupus familiaris; settings: in vivo
Canis familiaris [31] = assay: AUC (infinity) in dog at 5 mg/kg, po; type: ADME, organism-based, Canis lupus familiaris; design: dose 5 mg/kg, time infinity, route oral; settings: in vivo
[32] = Cmax in dog at 5 mg/kg, po; type: ADME, organism-based, Canis lupus familiaris; design: dose 5 mg/kg, route oral; settings: in vivo; method in brief: as §3
[33] = Tmax in dog at 5 mg/kg, po; type: ADME, organism-based, Canis lupus familiaris; settings: in vivo; method in brief: as §3
Canis familiaris [34] = assay: Oral bioavailability in dog at 5 mg/kg; type: ADME, organism-based, Canis lupus familiaris; settings: in vivo; method in brief: as §3
Mus musculus [35] = assay: Anti-angiogenesis activity in neonatal mouse pups assessed as induction of abnormal retinal vascular morphology at 100 mg/kg, ip dosed daily form P1 to P6 days by isolectin -B4 staining

CNC(=O)N1CC(NC(=O)c2cnc(N)c3nc(-c4cccc(F)c4)ccc23)C1
IC50 (HUVEC): 0.196 µM
Papp at 1 h, 10 µM [1]: 2.4 ×10⁻⁶ cm/s
efflux ratio at 1 h, 10 µM [2]: 1.1
CLhep predicted [3]: 9 mL/min/kg
CLhep predicted [4]: 32 mL/min/kg

N#CCNC(=O)c1cnc(N)c2cc(-c3cccc(F)c3)ccc12
IC50 [5]: 0.046 µM
CLhep predicted [6]: 23 mL/min/kg
Kp [7]: 0.12

CNC(=O)N1CC(NC(=O)c2cnc(N)c3cc(-c4cccc(F)c4)ccc23)C1
CLhep predicted [6]: 12.7 mL/min/kg

NC(=O)c1cnc(N)c2cc(-c3cccc(F)c3)ccc12
IC50 [5]: 0.018 µM
CLhep predicted [6]: 40 mL/min/kg

Nc1ncc(C(=O)NC2CC2)c2ccc(-c3cccc(F)c3)cc12
IC50 [8]: 0.016 µM
CLhep predicted [6]: 28 mL/min/kg

Nc1ncnc2ccc(-c3cccc(F)c3)cc12
CLhep predicted [6]: 47.5 mL/min/kg

CC(=O)N1CC(NC(=O)c2cnc(N)c3cc(-c4cccc(F)c4)ccc23)C1
IC50 [5]: 0.032 µM
CLhep predicted [6]: 9 mL/min/kg

Nc1ncc(C(=O)NC2CNC2)c2ccc(-c3cccc(F)c3)cc12
CLhep predicted [6]: 10.7 mL/min/kg

Nc1ncc(C(=O)NC2CC(O)C2)c2ccc(-c3cccc(F)c3)cc12 (mixture of isomers)
IC50 [5]: 0.041 µM
CLhep predicted [6]: 14.9 mL/min/kg
Kp [7]: 0.02

Nc1ncc(C(=O)NC2CC2)c2ccc(-c3cccc(F)c3)nc12
IC50 [5]: 0.0014 µM
IC50 (HUVEC): 0.099 µM
Papp at 1 h, 10 µM [1]: 3.4 ×10⁻⁶ cm/s
efflux ratio at 1 h, 10 µM [2]: 0.74
CLhep predicted [3]: 16 mL/min/kg
CLhep predicted [4]: 78 mL/min/kg

Nc1ncc(C(=O)NC2CN(C(=O)C3CC3)C2)c2ccc(-c3cccc(F)c3)nc12
IC50 [5]: 0.0037 µM
IC50 (HUVEC): 0.057 µM
Papp at 1 h, 10 µM [1]: 7.3 ×10⁻⁶ cm/s
efflux ratio at 1 h, 10 µM [2]: 2.3
CLhep predicted [3]: 7 mL/min/kg
CLhep predicted [4]: 13 mL/min/kg
Time (Mus musculus [9]): > 24 h
Activity (Mus musculus [10]): Active
fraction unbound [11]: 0.056
fraction unbound [12]: 0.022
clearance [13]: 19 mL/min/kg
half-life [14]: 1.5 h
Cmax [15]: 2700 nM
Vd (Mus musculus [16]): 1.6 L/kg
AUC(0-inf) [17]: 5.3 µM·h
Cmax [18]: 1400 nM
Tmax [19]: 1 h
bioavailability [20]: 47%
Drug uptake(free) (Brain): 0.008 µM
clearance [21]: 7.5 mL/min/kg
half-life [22]: 3.4 h
Cmax [23]: 4000 nM
Vd (Rattus norvegicus): 1.2 L/kg
AUC(0-inf) [24]: 12 µM·h
Cmax [25]: 1500 nM
Tmax [26]: 4 h
bioavailability [27]: 40%
half-life [28]: 1.8 h
Cmax [29]: 3900 nM
Vd (Canis familiaris [30]): 1.1 L/kg
AUC (Canis familiaris [31]): 21 µM·h
Cmax [32]: 1200 nM
Tmax [33]: 1.7 h
F (Canis familiaris [34]): 37%
Activity (Mus musculus [35]): Active

CCC(=O)N1CC(NC(=O)c2cnc(N)c3nc(-c4cccc(F)c4)ccc23)C1
IC50 [5]: 0.0035 µM
IC50 (HUVEC): 0.079 µM
CLhep predicted [3]: 5 mL/min/kg
CLhep predicted [4]: 28 mL/min/kg

Nc1ncc(C(=O)N[C@H]2C[C@@H](O)C2)c2ccc(-c3cccc(F)c3)nc12
IC50 [5]: 0.0037 µM
IC50 (HUVEC): 0.215 µM
Papp at 1 h, 10 µM [1]: 10.1 ×10⁻⁶ cm/s
efflux ratio at 1 h, 10 µM [2]: 0.83
CLhep predicted [3]: 6 mL/min/kg
CLhep predicted [4]: 61 mL/min/kg
